Measured values from different studies.
Protocols differ between the studies behind these lines.
Target: Mitogen-activated protein kinase kinase kinase kinase 5 (MAP4K5, Homo sapiens, UniProt Q9Y4K4)

SMILES | test | setting | endpoint | value
CS(=O)(=O)c1cc(C2(NC(=O)c3cncc4c3cnn4-c3ccc(F)cc3)CC2)ccn1 | cell-free assay, competition with immobilised ligand | 1 µM | remaining binding | 98%
COc1cc2ncnc(Nc3ccc(Oc4ccccc4)cc3C)c2cc1OC | enzyme activity, inhibitor | 1 µM | inhibition | 38%
C[C@@H]1CN(c2cc(-c3n[nH]c4ccc(OC5(C)CC5)cc34)ncn2)C[C@H](C)O1 | cell-free assay, competition with immobilised ligand | 0.1 µM | remaining binding | 100%
COc1ccc(COc2ccc(Cc3cnc(N)nc3N)cc2OC)cc1 | cell-free assay | 0.5 µM | remaining signal | 97.4%
Cc1nc(N2CC[C@@H](O)C2)ncc1-c1cc(C(F)(F)F)cc2[nH]ncc12 | binding, competition with immobilised ligand | 1 µM | remaining binding | 75%
Clc1ccc(Nc2nnc(Cc3ccncc3)c3ccccc23)cc1 | cell-free assay | 0.5 µM | remaining signal | 101%
CCCOc1ccc([C@@H]2[C@@H](C(=O)O)[C@H](c3ccc4c(c3)OCO4)CN2CC(=O)Nc2c(CC)cccc2CC)cc1 | cell-free assay, competition with immobilised ligand | 1 µM | remaining binding | 95%
CC(C)(C)c1nc2c(s1)c1nc(N)ncc1c1ccc(NS(=O)(=O)c3c(F)cccc3F)c(F)c12 | enzyme activity, inhibitor, radiometric | 1 µM | remaining activity | 87%
Nc1ncnc2occ(-c3ccc(NC(=O)Nc4cc(C(F)(F)F)ccc4F)cc3)c12 | cell-free assay, inhibitor | 20 µM | remaining signal | 0%
COc1ccnn2ncc(-c3ccnc(N(C)C)n3)c12 | binding | 1 µM | remaining binding | 100%
COc1cc(Nc2cnc(C#N)c(O[C@H](C)CN(C)C)n2)ncc1-c1cnn(C)c1 | enzyme activity, inhibitor, radiometric | 1 µM | remaining activity | 46%
CNCc1ccccc1-c1csc([C@H](C)Nc2nc(C)nc3cc(OC)c(OC)cc23)c1 | cell-free assay, competition with immobilised ligand | 1 µM | remaining binding | 100%
FC(F)(F)Oc1cccc(-c2cnc3ccc(-c4ccncc4)nn23)c1 | enzyme activity, inhibitor, radiometric | 5 µM | activity vs control | 74%
COc1cc(Cl)c(C(=O)N[C@@H](CN[C@H]2CC[C@@H](N)CC2)Cc2ccc(C#N)cc2)cc1-c1ccc(CN[C@H](C)c2ccc(C)cc2)o1 | enzyme activity, inhibitor | 1 µM | remaining activity | 113%
COCCOc1nc(-c2ccc(Cl)nc2)nc2c1CN(C(=O)c1ncn3ccccc13)CC2 | cell-free assay, competition with immobilised ligand | 0.1 µM | remaining binding | 91%
O=C(Nc1cnn(-c2csc(C(=O)NC3COC3)c2)c1)Nc1ccccc1Cl | enzyme activity, inhibitor | 5 µM | remaining activity | 99.1%
Cc1ccc(C(=O)NCc2ccsc2)cc1C#Cc1cn(C(C)C)c2ncnc(N)c12 | enzyme activity, inhibitor | 1 µM | activity vs control | 7%
Cc1ccc(C(=O)Nc2ccc(CN3CCN(C)CC3)c(C(F)(F)F)c2)cc1C#Cc1cnc2cccnn12 | enzyme activity, inhibitor | 23.5 nM | remaining activity | 69%
Cc1ccc(NC(=O)c2ccc(CN3CCN(C)CC3)cc2)cc1Nc1nc(-c2cccnc2)cs1 | cell-free assay | 0.5 µM | remaining signal | 97%
